Values after ≈ are worked out from the molar mass of the structure shown.
Assays:
Type in all cases: functional
[1] = tested on: Escherichia coli; assay: Antimicrobial activity against Escherichia coli DSM 682 after 48 hr by agar dilution method; details: DSM 682, 48 h
Method in brief: (§1)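 Agar dilution on standard plate count agar: 0.5 mL of a 2-fold serial dilution of sample mixed into 9.5 mL medium, poured into Petri dishes, organism streaked on the surface. Incubated at 28 °C (36 and 48 h). MIC is the lowest tested concentration with no visible growth.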

[2] = tested on: Escherichia coli; assay: Antimicrobial activity against Escherichia coli ATCC 35346 after 48 hr by agar dilution method; details: ATCC 35346, 48 h; method in brief: as §1
[3] = tested on: Stutzerimonas stutzeri; assay: Antimicrobial activity against Pseudomonas stutzeri ATCC 962 after 48 hr by agar dilution method; details: ATCC 962, 48 h; method in brief: as §1
[4] = tested on: Pseudomonas aeruginosa; assay: Antimicrobial activity against Pseudomonas aeruginosa DSM 1117 after 48 hr by agar dilution method; details: DSM 1117, 48 h; method in brief: as §1
[5] = tested on: Limosilactobacillus fermentum; assay: Antimicrobial activity against Lactobacillus fermentum DSM 20052 after 48 hr by agar dilution method; details: DSM 20052, 48 h; method in brief: as §1
[6] = tested on: Lacticaseibacillus casei; assay: Antimicrobial activity against Lactobacillus casei DSM 20011 after 48 hr by agar dilution method; details: DSM 20011, 48 h; method in brief: as §1
[7] = tested on: Lactiplantibacillus plantarum; assay: Antimicrobial activity against Lactobacillus plantarum DSM 20174 after 48 hr by agar dilution method; details: DSM 20174, 48 h; method in brief: as §1
[8] = tested on: Lacticaseibacillus rhamnosus; assay: Antimicrobial activity against Lactobacillus rhamnosus DSM 20021 after 48 hr by agar dilution method; details: DSM 20021, 48 h; method in brief: as §1
[9] = tested on: Bacillus cereus; assay: Antimicrobial activity against Bacillus cereus DSM 345 after 48 hr by agar dilution method; details: DSM 345, 48 h; method in brief: as §1
[10] = tested on: Micrococcus luteus; assay: Antimicrobial activity against Micrococcus luteus DSM 348 after 48 hr by agar dilution method; details: DSM 348, 48 h; method in brief: as §1
[11] = tested on: Staphylococcus aureus; assay: Antimicrobial activity against Staphylococcus aureus subsp. aureus DSM 346 after 48 hr by agar dilution method; details: DSM 346, 48 h; method in brief: as §1
[12] = tested on: Staphylococcus epidermidis; assay: Antimicrobial activity against Staphylococcus epidermidis DSM 1798 after 48 hr by agar dilution method; details: DSM 1798, 48 h; method in brief: as §1
[13] = tested on: Bacillus licheniformis; assay: Antimicrobial activity against Bacillus licheniformis DSM 13=ATCC 14580 after 48 hr by agar dilution method; details: DSM 13 = ATCC 14580, 48 h; method in brief: as §1
[14] = tested on: Aspergillus fumigatus; assay: Antimicrobial activity against Aspergillus fumigatus ATCC 1028 after 48 hr by agar dilution method; details: ATCC 1028, 48 h
Method in brief: (§2)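 Fungi tested by agar dilution in malt agar. Serial 2-fold sample dilutions (0.5 mL) were mixed with 9.5 mL medium and plated, then streaked with the organism. Incubation at 28 °C for 36 and 48 h. MIC is the lowest tested concentration without growth.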

[15] = tested on: Bacillus subtilis; assay: Antimicrobial activity against Bacillus subtilis DSM 345 after 48 hr by agar dilution method; details: DSM 345, 48 h; method in brief: as §1
[16] = tested on: Aspergillus flavus; assay: Antimicrobial activity against Aspergillus flavus ATCC 11655 after 48 hr by agar dilution method; details: ATCC 11655, 48 h; method in brief: as §2
[17] = tested on: Aspergillus niger; assay: Antimicrobial activity against Aspergillus niger ATCC 1040 after 48 hr by agar dilution method; details: ATCC 1040, 48 h; method in brief: as §2
[18] = tested on: Rhizopus arrhizus; assay: Antimicrobial activity against Rhizopus oryzae ATCC 56536 after 48 hr by agar dilution method; details: ATCC 56536, 48 h; method in brief: as §2
[19] = tested on: Trichoderma viride; assay: Antimicrobial activity against Hypocrea rufa ATCC 28020 after 48 hr by agar dilution method; details: ATCC 28020, 48 h; method in brief: as §2
[20] = tested on: Setophoma terrestris; assay: Antimicrobial activity against Setophoma terrestris ATCC 11321 after 48 hr by agar dilution method; details: ATCC 11321, 48 h; method in brief: as §2
[21] = tested on: Penicillium expansum; assay: Antimicrobial activity against Penicillium expansum ATCC 7861 after 48 hr by agar dilution method; details: ATCC 7861, 48 h; method in brief: as §2
[22] = tested on: Hanseniaspora guilliermondii; assay: Antimicrobial activity against Hanseniaspora guilliermondii CBS 465 after 48 hr by agar dilution method; details: CBS 465, 48 h
Method in brief: (§3)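 Yeast peptone dextrose agar plates, each holding a 2-fold serial dilution of sample (0.5 mL into 9.5 mL medium). Yeast streaked onto the plates and incubated at 28 °C, read at 36 and 48 h. MIC is the lowest concentration tested showing no growth.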

[23] = tested on: Hanseniaspora uvarum; assay: Antimicrobial activity against Hanseniaspora uvarum CBS 314 after 48 hr by agar dilution method; details: CBS 314, 48 h; method in brief: as §3
[24] = tested on: Hanseniaspora vineae; assay: Antimicrobial activity against Hanseniaspora vineae CBS 2171 after 48 hr by agar dilution method; details: CBS 2171, 48 h; method in brief: as §3
[25] = tested on: Hanseniaspora osmophila; assay: Antimicrobial activity against Hanseniaspora osmophila CBS 313 after 48 hr by agar dilution method; details: CBS 313, 48 h; method in brief: as §3
[26] = tested on: Hanseniaspora uvarum; assay: Antimicrobial activity against Hanseniaspora uvarum AP23 after 48 hr by agar dilution method; details: Distaam AP23, 48 h; method in brief: as §3
[27] = tested on: Candida albicans; assay: Antimicrobial activity against Candida albicans CBS 562 after 48 hr by agar dilution method; details: CBS 562, 48 h; method in brief: as §3
[28] = tested on: Schizosaccharomyces pombe; assay: Antimicrobial activity against Schizosaccharomyces pombe Diproval 106 after 48 hr by agar dilution method; details: Diproval 106, 48 h; method in brief: as §3
[29] = tested on: Saccharomycodes ludwigii; assay: Antimicrobial activity against Saccharomycodes ludwigii Diproval 120 after 48 hr by agar dilution method; details: Diproval 120, 48 h; method in brief: as §3
[30] = tested on: Saccharomyces cerevisiae; assay: Antimicrobial activity against Saccharomyces cerevisiae Diproval 9109 after 48 hr by agar dilution method; details: Diproval 9109, 48 h; method in brief: as §3
[31] = tested on: Saccharomyces cerevisiae; assay: Antimicrobial activity against Saccharomyces cerevisiae Diproval 7070 after 48 hr by agar dilution method; details: Diproval 7070, 48 h; method in brief: as §3
[32] = tested on: Saccharomyces cerevisiae; assay: Antimicrobial activity against Saccharomyces cerevisiae Diproval 8167 after 48 hr by agar dilution method; details: Diproval 8167, 48 h; method in brief: as §3
[33] = tested on: Saccharomyces cerevisiae; assay: Antimicrobial activity against Saccharomyces cerevisiae Diproval 2439 after 48 hr by agar dilution method; details: Diproval 2439, 48 h; method in brief: as §3
[34] = tested on: Saccharomyces cerevisiae; assay: Antimicrobial activity against Saccharomyces cerevisiae Diproval 6073 after 48 hr by agar dilution method; details: Diproval 6073, 48 h; method in brief: as §3
[35] = tested on: Saccharomyces cerevisiae; assay: Antimicrobial activity against Saccharomyces cerevisiae Diproval 404 after 48 hr by agar dilution method; details: Diproval 404, 48 h; method in brief: as §3
[36] = tested on: Enterococcus faecalis; assay: Antimicrobial activity against Enterococcus faecalis DSM 2570 after 48 hr by agar dilution method; details: DSM 2570, 48 h; method in brief: as §1

MIC [1] [µg/mL]	MIC [2] [µg/mL]	MIC [3] [µg/mL]	MIC [4] [µg/mL]	MIC [5] [µg/mL]	MIC [6] [µg/mL]	MIC [8] [µg/mL]	MIC [9] [µg/mL]	MIC [10] [µg/mL]	MIC [11] [µg/mL]	MIC [12] [µg/mL]	MIC [13] [µg/mL]	MIC [14] [µg/mL]	MIC [15] [µg/mL]	MIC [16] [µg/mL]	MIC [17] [µg/mL]	MIC [18] [µg/mL]	MIC [19] [µg/mL]	MIC [20] [µg/mL]	SMILES	MIC [7] [µg/mL]	further results
1000 (≈ 697 µM)	1000 (≈ 697 µM)	> 1000	> 1000	1000 (≈ 697 µM)	1000 (≈ 697 µM)	1000 (≈ 697 µM)	1000 (≈ 697 µM)	> 1000	> 1000	> 1000	> 1000	> 1000	> 1000	> 1000	> 1000	125 (≈ 87.1 µM)	500 (≈ 348 µM)	125 (≈ 87.1 µM)	C=C(CCC1(OC)O[C@H]2C[C@H]3[C@@H]4CC[C@H]5C[C@@H](O[C@@H]6O[C@H](CO)[C@H](O[C@@H]7O[C@H](CO)[C@@H](O)[C@H](O[C@@H]8O[C@H](CO)[C@@H](O)[C@H](O)[C@H]8O)[C@H]7O[C@@H]7O[C@H](CO)[C@@H](O)[C@H](O[C@@H]8O[C@H](CO)[C@@H](O)[C@H](O)[C@H]8O)[C@H]7O)[C@H](O)[C@H]6O)[C@H](O)C[C@]5(C)[C@H]4CC[C@]3(C)[C@H]2[C@@H]1C)CO[C@@H]1O[C@H](CO)[C@@H](O)[C@H](O)[C@H]1O (some centres not stated) [Capsicoside E]	1000 (≈ 697 µM)	MIC [21]: 1000 µg/mL (≈ 697 µM); MIC [22]: 50 µg/mL (≈ 34.8 µM); MIC [23]: 25 µg/mL (≈ 17.4 µM); MIC [24]: 50 µg/mL (≈ 34.8 µM); MIC [25]: 100 µg/mL (≈ 69.7 µM); MIC [26]: 25 µg/mL (≈ 17.4 µM); MIC [27]: 25 µg/mL (≈ 17.4 µM); MIC [28]: 100 µg/mL (≈ 69.7 µM); MIC [29]: 50 µg/mL (≈ 34.8 µM); MIC [30]: 50 µg/mL (≈ 34.8 µM); MIC [31]: 50 µg/mL (≈ 34.8 µM); MIC [32]: 50 µg/mL (≈ 34.8 µM); MIC [33]: 50 µg/mL (≈ 34.8 µM); MIC [34]: 50 µg/mL (≈ 34.8 µM); MIC [35]: 50 µg/mL (≈ 34.8 µM); MIC [36]: > 1000 µg/mL
1000 (≈ 696 µM)	1000 (≈ 696 µM)	> 1000	> 1000	1000 (≈ 696 µM)	1000 (≈ 696 µM)	1000 (≈ 696 µM)	1000 (≈ 696 µM)	> 1000	> 1000	> 1000	> 1000	> 1000	> 1000	> 1000	> 1000	125 (≈ 87 µM)	250 (≈ 174 µM)	125 (≈ 87 µM)	COC1(CC[C@@H](C)CO[C@@H]2O[C@H](CO)[C@@H](O)[C@H](O)[C@H]2O)O[C@H]2C[C@H]3[C@@H]4CC[C@H]5C[C@@H](O[C@@H]6O[C@H](CO)[C@H](O[C@@H]7O[C@H](CO)[C@@H](O)[C@H](O[C@@H]8O[C@H](CO)[C@@H](O)[C@H](O)[C@H]8O)[C@H]7O[C@@H]7O[C@H](CO)[C@@H](O)[C@H](O[C@@H]8O[C@H](CO)[C@@H](O)[C@H](O)[C@H]8O)[C@H]7O)[C@H](O)[C@H]6O)[C@H](O)C[C@]5(C)[C@H]4CC[C@]3(C)[C@H]2[C@@H]1C (some centres not stated) [O-METHYLCAPSICOSIDE A]	1000 (≈ 696 µM)	MIC [21]: 1000 µg/mL (≈ 696 µM); MIC [22]: 25 µg/mL (≈ 17.4 µM); MIC [23]: 25 µg/mL (≈ 17.4 µM); MIC [24]: 25 µg/mL (≈ 17.4 µM); MIC [25]: 50 µg/mL (≈ 34.8 µM); MIC [26]: 50 µg/mL (≈ 34.8 µM); MIC [27]: 50 µg/mL (≈ 34.8 µM); MIC [28]: 50 µg/mL (≈ 34.8 µM); MIC [29]: 50 µg/mL (≈ 34.8 µM); MIC [30]: 50 µg/mL (≈ 34.8 µM); MIC [31]: 50 µg/mL (≈ 34.8 µM); MIC [32]: 50 µg/mL (≈ 34.8 µM); MIC [33]: 50 µg/mL (≈ 34.8 µM); MIC [34]: 50 µg/mL (≈ 34.8 µM); MIC [35]: 50 µg/mL (≈ 34.8 µM); MIC [36]: > 1000 µg/mL

Reference: ChEMBL document CHEMBL3044709, “Antimicrobial furostanol saponins from the seeds of Capsicum annuum L. var. acuminatum” (2002)
